# Assay results taken from ChEMBL document CHEMBL5724801, “EUbOPEN Chemogenomics Library - Multiplex” (2024).
# Values joined by “and” are separate entries in the source; they are usually repeats but may differ in a detail not shown here. Equal entries are not always repeated.
# System: U2OS
# Test: Multiplex assay against U2OS
# Assay type: toxicity, cell-based
# Details: human, 12 h, 1 µM, compound concentration 1 uM
# Method in brief: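 Imaging took place on a CQ1 microscope at 37°C and 5% CO2 once compound had been added to live cells stained at seeding with Hoechst33342, BioTracker Green Microtubule Cytoskeleton Dye, MitoTracker Red and Annexin V Alexa Fluor 680. CellPathfinder machine-learning gating classed cells as Hoechst high-intensity objects or normal cells, classed normal cells as having healthy, pyknosed or fragmented nuclei, and classed pyknosed cells as mitotic or apoptotic. Tubulin, mitochondrial-mass and membrane-permeability phenotypes are per cents of the healthy-nucleus cells.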
SMILES,Population Apoptotic (%),Population Fragmented Nuclei (%),Population Healthy Nuclei (%),Population Hoechst High Intensity Objects (%),Population Membrane Permeable-Phenotype (%),Population Mitochondria Different-Phenotype (%),Population Mitotic Cells (%),Population Normal (%),Population Pyknosed Nuclei (%),Population Tubulin-Different-Phenotype (%)
CC(=O)Nc1cccc2c1c(Sc1ccc(Cl)cc1)c(C)n2CC(=O)O [AZD1981],68% and 83%,24% and 16%,68% and 76%,3% and 1%,3% and 6%,0% and 1%,31% and 16%,96% and 98%,6% and 7%,2% and 3%
CCOc1c2c(c(OCC)c3ncccc13)CN(c1ccc(CS(=O)(=O)NC(=O)Cc3ccccc3OC)cc1C)C2=O,64% and 100%,22% and 13%,70% and 82%,2% and 1%,7% and 9%,3%,–,97% and 98%,7% and 4%,2% and 6%
CCCN1CCC[C@@H]2Cc3n[nH]cc3C[C@H]21.Cl [QUINPIROLE HYDROCHLORIDE],71% and 61%,31% and 21%,60% and 67%,2% and 0%,7% and 2%,1%,28% and 38%,97% and 100%,8% and 11%,3% and 2%
O=C(Nc1cc(C(F)(F)F)ccc1N1CCCCC1)c1ccncc1,66.67% and 37.5%,2.62% and 1.94%,90.31% and 82.58%,0%,1.74% and 3.12%,0% and 2.34%,33.33% and 62.5%,100%,7.07% and 15.48%,1.16% and 0.78%

# Same assay, conditions: human, 12 h, 1 µM, compound concentration 1 uM
row,SMILES,Total Cell Count
1,CCOc1c2c(c(OCC)c3ncccc13)CN(c1ccc(CS(=O)(=O)NC(=O)Cc3ccccc3OC)cc1C)C2=O,189 and 93
2,CCCN1CCC[C@@H]2Cc3n[nH]cc3C[C@H]21.Cl [QUINPIROLE HYDROCHLORIDE],265 and 118
3,O=C(Nc1cc(C(F)(F)F)ccc1N1CCCCC1)c1ccncc1,382 and 155

# Same assay, conditions: human, 12 h, 10 µM, compound concentration 10 uM
SMILES,Population Apoptotic (%),Population Fragmented Nuclei (%),Population Healthy Nuclei (%),Population Hoechst High Intensity Objects (%),Population Membrane Permeable-Phenotype (%),Population Mitochondria Different-Phenotype (%),Population Mitotic Cells (%),Population Normal (%),Population Pyknosed Nuclei (%),Population Tubulin-Different-Phenotype (%)
CC(=O)Nc1cccc2c1c(Sc1ccc(Cl)cc1)c(C)n2CC(=O)O [AZD1981],83% and 80%,25% and 19%,66% and 76%,2% and 3%,8% and 10%,0% and 3%,16% and 20%,97% and 96%,7% and 4%,1% and 5%
CCOc1c2c(c(OCC)c3ncccc13)CN(c1ccc(CS(=O)(=O)NC(=O)Cc3ccccc3OC)cc1C)C2=O,81% and 80%,30% and 21%,63% and 75%,2%,5% and 8%,3% and 6%,18% and 20%,97%,6% and 3%,2% and 3%
CCCN1CCC[C@@H]2Cc3n[nH]cc3C[C@H]21.Cl [QUINPIROLE HYDROCHLORIDE],58% and 100%,19% and 9%,72% and 85%,1% and 2%,2% and 6%,0% and 5%,–,98% and 97%,7% and 4%,1% and 2%
O=C(Nc1cc(C(F)(F)F)ccc1N1CCCCC1)c1ccncc1,32.65% and 31.25%,1.78% and 5.19%,87.31% and 74.03%,0%,2.81% and 6.14%,–,67.35% and 68.75%,100%,10.91% and 20.78%,6.89% and 7.89%

# Same assay, conditions: human, 12 h, 10 µM, compound concentration 10 uM
row,SMILES,Total Cell Count
1,CC(=O)Nc1cccc2c1c(Sc1ccc(Cl)cc1)c(C)n2CC(=O)O [AZD1981],231 and 122
2,CCOc1c2c(c(OCC)c3ncccc13)CN(c1ccc(CS(=O)(=O)NC(=O)Cc3ccccc3OC)cc1C)C2=O,248 and 136
3,CCCN1CCC[C@@H]2Cc3n[nH]cc3C[C@H]21.Cl [QUINPIROLE HYDROCHLORIDE],228 and 126
4,O=C(Nc1cc(C(F)(F)F)ccc1N1CCCCC1)c1ccncc1,449 and 154

# Same assay, conditions: human, 24 h, 1 µM, compound concentration 1 uM
SMILES,Population Apoptotic (%),Population Fragmented Nuclei (%),Population Healthy Nuclei (%),Population Hoechst High Intensity Objects (%),Population Membrane Permeable-Phenotype (%),Population Mitochondria Different-Phenotype (%),Population Normal (%),Population Pyknosed Nuclei (%),Population Tubulin-Different-Phenotype (%),Total Cell Count
CC(=O)Nc1cccc2c1c(Sc1ccc(Cl)cc1)c(C)n2CC(=O)O [AZD1981],91% and 50%,25% and 16%,66% and 82%,2% and 0%,5% and 4%,1% and 3%,97% and 100%,8% and 1%,3% and 0%,289 and 106
CCOc1c2c(c(OCC)c3ncccc13)CN(c1ccc(CS(=O)(=O)NC(=O)Cc3ccccc3OC)cc1C)C2=O,80% and 100%,21% and 19%,71% and 76%,3% and 1%,4% and 7%,0% and 4%,96% and 98%,6% and 4%,1% and 4%,235 and 125
CCCN1CCC[C@@H]2Cc3n[nH]cc3C[C@H]21.Cl [QUINPIROLE HYDROCHLORIDE],68% and 77%,27% and 18%,64% and 68%,1% and 0%,4%,3% and 4%,98% and 100%,7% and 13%,3% and 4%,299 and 138
O=C(Nc1cc(C(F)(F)F)ccc1N1CCCCC1)c1ccncc1,24.39% and 47.37%,2.34% and 1.57%,89.65% and 88.48%,0%,0.65% and 1.78%,0.22% and 4.73%,100%,8.01% and 9.95%,1.09% and 0.59%,512 and 191

# Same assay, conditions: human, 24 h, 1 µM, compound concentration 1 uM
row,SMILES,Population Mitotic Cells (%)
1,CCOc1c2c(c(OCC)c3ncccc13)CN(c1ccc(CS(=O)(=O)NC(=O)Cc3ccccc3OC)cc1C)C2=O,20% and 0%
2,CCCN1CCC[C@@H]2Cc3n[nH]cc3C[C@H]21.Cl [QUINPIROLE HYDROCHLORIDE],31% and 22%
3,O=C(Nc1cc(C(F)(F)F)ccc1N1CCCCC1)c1ccncc1,75.61% and 52.63%

# Same assay, conditions: human, 24 h, 10 µM, compound concentration 10 uM
SMILES,Population Apoptotic (%),Population Fragmented Nuclei (%),Population Healthy Nuclei (%),Population Hoechst High Intensity Objects (%),Population Membrane Permeable-Phenotype (%),Population Mitochondria Different-Phenotype (%),Population Mitotic Cells (%),Population Normal (%),Population Pyknosed Nuclei (%),Population Tubulin-Different-Phenotype (%)
CC(=O)Nc1cccc2c1c(Sc1ccc(Cl)cc1)c(C)n2CC(=O)O [AZD1981],88% and 100%,23% and 14%,66% and 77%,0%,6% and 3%,2% and 4%,11% and 0%,99%,9% and 8%,2% and 0%
CCOc1c2c(c(OCC)c3ncccc13)CN(c1ccc(CS(=O)(=O)NC(=O)Cc3ccccc3OC)cc1C)C2=O,76% and 100%,27% and 17%,61% and 76%,3% and 0%,6%,2%,23% and 0%,96% and 99%,10% and 5%,1% and 5%
CCCN1CCC[C@@H]2Cc3n[nH]cc3C[C@H]21.Cl [QUINPIROLE HYDROCHLORIDE],88% and 92%,13% and 9%,80% and 82%,2% and 0%,2% and 0%,0% and 1%,11% and 7%,97% and 99%,6% and 8%,1% and 0%
O=C(Nc1cc(C(F)(F)F)ccc1N1CCCCC1)c1ccncc1,35.62% and 25.81%,1.19% and 3.28%,86.37% and 79.78%,0%,1.18% and 2.05%,–,64.38% and 74.19%,100%,12.44% and 16.94%,5.13% and 1.37%

# Same assay, conditions: human, 24 h, 10 µM, compound concentration 10 uM
row,SMILES,Total Cell Count
1,CC(=O)Nc1cccc2c1c(Sc1ccc(Cl)cc1)c(C)n2CC(=O)O [AZD1981],266 and 125
2,CCOc1c2c(c(OCC)c3ncccc13)CN(c1ccc(CS(=O)(=O)NC(=O)Cc3ccccc3OC)cc1C)C2=O,285 and 152
3,CCCN1CCC[C@@H]2Cc3n[nH]cc3C[C@H]21.Cl [QUINPIROLE HYDROCHLORIDE],281 and 163

# Same assay, conditions: human, 48 h, 1 µM, compound concentration 1 uM
SMILES,Population Apoptotic (%),Population Fragmented Nuclei (%),Population Healthy Nuclei (%),Population Hoechst High Intensity Objects (%),Population Membrane Permeable-Phenotype (%),Population Mitochondria Different-Phenotype (%),Population Mitotic Cells (%),Population Normal (%),Population Pyknosed Nuclei (%),Population Tubulin-Different-Phenotype (%)
CC(=O)Nc1cccc2c1c(Sc1ccc(Cl)cc1)c(C)n2CC(=O)O [AZD1981],91% and 81%,16% and 9%,74% and 82%,1% and 3%,6%,2% and 0%,8% and 18%,98% and 96%,9% and 7%,4% and 1%
CCOc1c2c(c(OCC)c3ncccc13)CN(c1ccc(CS(=O)(=O)NC(=O)Cc3ccccc3OC)cc1C)C2=O,85% and 100%,19% and 17%,74% and 79%,2% and 4%,3% and 7%,1% and 3%,15% and 0%,97% and 95%,5% and 2%,2% and 5%
CCCN1CCC[C@@H]2Cc3n[nH]cc3C[C@H]21.Cl [QUINPIROLE HYDROCHLORIDE],75% and 78%,19% and 17%,74% and 69%,1% and 3%,4%,1% and 5%,25% and 21%,98% and 96%,6% and 13%,2%
O=C(Nc1cc(C(F)(F)F)ccc1N1CCCCC1)c1ccncc1,36.36% and 35.71%,3.47% and 3.02%,86.98% and 88.52%,0%,1% and 4.1%,0.37% and 3.75%,63.64% and 64.29%,100%,9.54% and 8.46%,1.37% and 2.05%

# Same assay, conditions: human, 48 h, 1 µM, compound concentration 1 uM
row,SMILES,Total Cell Count
1,CC(=O)Nc1cccc2c1c(Sc1ccc(Cl)cc1)c(C)n2CC(=O)O [AZD1981],375 and 144
2,CCOc1c2c(c(OCC)c3ncccc13)CN(c1ccc(CS(=O)(=O)NC(=O)Cc3ccccc3OC)cc1C)C2=O,344 and 167
3,CCCN1CCC[C@@H]2Cc3n[nH]cc3C[C@H]21.Cl [QUINPIROLE HYDROCHLORIDE],425 and 180
4,O=C(Nc1cc(C(F)(F)F)ccc1N1CCCCC1)c1ccncc1,922 and 331

# Same assay, conditions: human, 48 h, 10 µM, compound concentration 10 uM
SMILES,Population Apoptotic (%),Population Fragmented Nuclei (%),Population Healthy Nuclei (%),Population Hoechst High Intensity Objects (%),Population Membrane Permeable-Phenotype (%),Population Mitochondria Different-Phenotype (%),Population Mitotic Cells (%),Population Normal (%),Population Pyknosed Nuclei (%),Population Tubulin-Different-Phenotype (%)
CC(=O)Nc1cccc2c1c(Sc1ccc(Cl)cc1)c(C)n2CC(=O)O [AZD1981],100% and 85%,18% and 14%,75% and 73%,2% and 1%,7%,2% and 4%,0% and 15%,97% and 98%,5% and 11%,4%
CCOc1c2c(c(OCC)c3ncccc13)CN(c1ccc(CS(=O)(=O)NC(=O)Cc3ccccc3OC)cc1C)C2=O,91% and 100%,19% and 18%,71% and 74%,2%,5% and 8%,1% and 4%,8% and 0%,97%,9% and 6%,2% and 3%
CCCN1CCC[C@@H]2Cc3n[nH]cc3C[C@H]21.Cl [QUINPIROLE HYDROCHLORIDE],86% and 91%,11% and 12%,78%,3% and 1%,4% and 6%,1% and 4%,13% and 8%,96% and 98%,9%,3% and 2%
O=C(Nc1cc(C(F)(F)F)ccc1N1CCCCC1)c1ccncc1,47.54% and 53.06%,2.11% and 4.76%,86.22% and 78.57%,0.19% and 0%,1.66% and 1.73%,–,52.46% and 46.94%,99.81% and 100%,11.67% and 16.67%,4.55% and 3.03%

# Same assay, conditions: human, 48 h, 10 µM, compound concentration 10 uM
row,SMILES,Total Cell Count
1,CC(=O)Nc1cccc2c1c(Sc1ccc(Cl)cc1)c(C)n2CC(=O)O [AZD1981],366 and 171
2,CCOc1c2c(c(OCC)c3ncccc13)CN(c1ccc(CS(=O)(=O)NC(=O)Cc3ccccc3OC)cc1C)C2=O,385 and 236
3,CCCN1CCC[C@@H]2Cc3n[nH]cc3C[C@H]21.Cl [QUINPIROLE HYDROCHLORIDE],386 and 251
